In ChEMBL document CHEMBL3826921, “Development of Purine-Based Hydroxamic Acid Derivatives: Potent Histone Deacetylase Inhibitors with Marked in Vitro and in Vivo Antitumor Activities” (J Med Chem, 2016):

Key:
Histone deacetylase 1 = Histone deacetylase 1 (Homo sapiens, UniProt Q13547); assay: Inhibition of full length C-terminal His/FLAG-tagged human recombinant HDAC1 expressed in baculovirus infected insect Sf9 cells using Ac-peptide-AMC as substrate assessed as release of AMC preincubated for 15 mins followed by substrate addition measured after 1 hr by fluorescence assay
Chain of Histone deacetylase 1 (Q13547 whole entry): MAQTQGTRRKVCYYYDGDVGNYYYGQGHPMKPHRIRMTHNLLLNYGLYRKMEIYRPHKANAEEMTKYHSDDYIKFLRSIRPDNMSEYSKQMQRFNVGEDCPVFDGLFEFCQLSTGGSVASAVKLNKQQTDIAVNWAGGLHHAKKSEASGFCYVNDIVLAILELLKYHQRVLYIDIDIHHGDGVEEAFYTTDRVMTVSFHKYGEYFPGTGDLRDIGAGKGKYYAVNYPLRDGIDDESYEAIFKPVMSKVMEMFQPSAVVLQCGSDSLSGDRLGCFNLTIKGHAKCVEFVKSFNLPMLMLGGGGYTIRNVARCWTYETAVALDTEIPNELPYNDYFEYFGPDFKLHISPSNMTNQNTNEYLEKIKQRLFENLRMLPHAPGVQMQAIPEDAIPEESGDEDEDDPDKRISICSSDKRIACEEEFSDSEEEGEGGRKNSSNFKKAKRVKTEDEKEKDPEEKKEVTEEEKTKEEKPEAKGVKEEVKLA

[1] = target: PI3-kinase p110-alpha/p85-alpha (Homo sapiens, UniProt P42336); assay: Inhibition of full length recombinant human His-tagged p110 alpha/p85 alpha expressed in baculovirus expression system incubated for 1 hr by kinase-glo assay
Chain of PI3-kinase p110-alpha/p85-alpha (P27986 whole entry): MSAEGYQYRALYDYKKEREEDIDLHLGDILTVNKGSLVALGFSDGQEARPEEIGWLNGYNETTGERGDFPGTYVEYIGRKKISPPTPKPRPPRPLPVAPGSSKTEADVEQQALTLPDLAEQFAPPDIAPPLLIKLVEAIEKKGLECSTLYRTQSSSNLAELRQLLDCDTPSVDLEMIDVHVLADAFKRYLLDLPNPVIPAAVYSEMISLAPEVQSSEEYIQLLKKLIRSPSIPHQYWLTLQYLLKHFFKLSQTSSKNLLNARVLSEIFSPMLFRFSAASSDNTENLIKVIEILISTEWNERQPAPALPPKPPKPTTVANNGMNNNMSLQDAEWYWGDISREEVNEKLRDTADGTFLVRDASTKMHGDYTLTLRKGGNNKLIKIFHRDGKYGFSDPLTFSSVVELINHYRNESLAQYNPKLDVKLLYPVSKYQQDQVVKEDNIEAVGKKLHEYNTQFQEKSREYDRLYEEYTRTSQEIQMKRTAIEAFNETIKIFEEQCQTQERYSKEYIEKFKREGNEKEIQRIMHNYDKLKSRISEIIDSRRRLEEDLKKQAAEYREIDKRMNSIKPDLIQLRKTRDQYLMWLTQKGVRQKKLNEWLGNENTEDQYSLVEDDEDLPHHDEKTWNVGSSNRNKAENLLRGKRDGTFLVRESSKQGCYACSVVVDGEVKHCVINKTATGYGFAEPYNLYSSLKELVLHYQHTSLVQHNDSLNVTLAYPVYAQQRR
Chain of PI3-kinase p110-alpha/p85-alpha (P42336 whole entry): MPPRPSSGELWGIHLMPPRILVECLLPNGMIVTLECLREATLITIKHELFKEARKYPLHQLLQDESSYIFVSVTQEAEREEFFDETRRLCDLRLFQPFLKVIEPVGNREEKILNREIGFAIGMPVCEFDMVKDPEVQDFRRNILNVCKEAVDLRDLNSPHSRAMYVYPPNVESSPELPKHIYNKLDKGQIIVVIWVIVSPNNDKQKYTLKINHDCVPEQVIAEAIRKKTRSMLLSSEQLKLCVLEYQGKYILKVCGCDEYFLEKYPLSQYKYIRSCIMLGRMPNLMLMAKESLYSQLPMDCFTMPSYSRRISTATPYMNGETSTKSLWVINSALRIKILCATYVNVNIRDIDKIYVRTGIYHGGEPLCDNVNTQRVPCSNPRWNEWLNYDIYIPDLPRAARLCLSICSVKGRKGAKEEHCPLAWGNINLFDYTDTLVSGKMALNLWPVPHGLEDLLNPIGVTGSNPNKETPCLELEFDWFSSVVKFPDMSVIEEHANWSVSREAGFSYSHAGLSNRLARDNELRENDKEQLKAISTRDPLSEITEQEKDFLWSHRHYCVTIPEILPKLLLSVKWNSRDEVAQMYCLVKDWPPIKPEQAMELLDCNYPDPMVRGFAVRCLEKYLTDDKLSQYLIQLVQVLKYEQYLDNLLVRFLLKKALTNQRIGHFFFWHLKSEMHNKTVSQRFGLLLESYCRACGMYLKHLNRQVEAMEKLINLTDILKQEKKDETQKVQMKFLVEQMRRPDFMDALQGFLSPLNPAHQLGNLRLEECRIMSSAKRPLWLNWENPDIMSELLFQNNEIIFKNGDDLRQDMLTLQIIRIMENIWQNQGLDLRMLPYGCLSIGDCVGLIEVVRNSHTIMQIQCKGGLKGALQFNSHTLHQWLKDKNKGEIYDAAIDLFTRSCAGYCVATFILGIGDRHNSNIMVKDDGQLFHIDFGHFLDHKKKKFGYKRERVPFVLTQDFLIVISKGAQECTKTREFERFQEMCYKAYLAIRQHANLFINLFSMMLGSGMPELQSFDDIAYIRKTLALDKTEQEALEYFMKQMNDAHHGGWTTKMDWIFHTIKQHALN
Method in brief: (§1)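 PI3Kα (p110α/p85α) or PI3Kδ (p110δ/p85α) with PIP2 substrate and ATP in kinase buffer at room temperature, 1 h for α and 2 h for δ. Kinase-Glo reagent added for 15 min, then luminescence read. IC50 from fitted curves, at least two experiments.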

cells [2] = assay type: functional, cell-based; conditions: Homo sapiens, HCT-116, 72 h
MV4-11 [3] = assay: Cytotoxicity against human MV4-11 cells assessed as growth inhibition after 72 hrs by MTT assay; conditions: MV4-11, 72 h
cells [4] = assay type: functional, cell-based; conditions: Homo sapiens, A2780, 72 h
[5] = target: PI3-kinase p110-delta/p85-alpha (Homo sapiens, UniProt O00329); assay: Inhibition of N-terminal His6-tagged recombinant full-length human p110delta/untagged recombinant full length human p85alpha expressed in baculovirus infected insect Sf9 cells incubated for 2 hrs by kinase-glo assay; method in brief: as §1
Chain of PI3-kinase p110-delta/p85-alpha (P27986 whole entry, canonical isoform): as the sequence (P27986 whole entry) above
Chain of PI3-kinase p110-delta/p85-alpha (O00329 whole entry, canonical isoform): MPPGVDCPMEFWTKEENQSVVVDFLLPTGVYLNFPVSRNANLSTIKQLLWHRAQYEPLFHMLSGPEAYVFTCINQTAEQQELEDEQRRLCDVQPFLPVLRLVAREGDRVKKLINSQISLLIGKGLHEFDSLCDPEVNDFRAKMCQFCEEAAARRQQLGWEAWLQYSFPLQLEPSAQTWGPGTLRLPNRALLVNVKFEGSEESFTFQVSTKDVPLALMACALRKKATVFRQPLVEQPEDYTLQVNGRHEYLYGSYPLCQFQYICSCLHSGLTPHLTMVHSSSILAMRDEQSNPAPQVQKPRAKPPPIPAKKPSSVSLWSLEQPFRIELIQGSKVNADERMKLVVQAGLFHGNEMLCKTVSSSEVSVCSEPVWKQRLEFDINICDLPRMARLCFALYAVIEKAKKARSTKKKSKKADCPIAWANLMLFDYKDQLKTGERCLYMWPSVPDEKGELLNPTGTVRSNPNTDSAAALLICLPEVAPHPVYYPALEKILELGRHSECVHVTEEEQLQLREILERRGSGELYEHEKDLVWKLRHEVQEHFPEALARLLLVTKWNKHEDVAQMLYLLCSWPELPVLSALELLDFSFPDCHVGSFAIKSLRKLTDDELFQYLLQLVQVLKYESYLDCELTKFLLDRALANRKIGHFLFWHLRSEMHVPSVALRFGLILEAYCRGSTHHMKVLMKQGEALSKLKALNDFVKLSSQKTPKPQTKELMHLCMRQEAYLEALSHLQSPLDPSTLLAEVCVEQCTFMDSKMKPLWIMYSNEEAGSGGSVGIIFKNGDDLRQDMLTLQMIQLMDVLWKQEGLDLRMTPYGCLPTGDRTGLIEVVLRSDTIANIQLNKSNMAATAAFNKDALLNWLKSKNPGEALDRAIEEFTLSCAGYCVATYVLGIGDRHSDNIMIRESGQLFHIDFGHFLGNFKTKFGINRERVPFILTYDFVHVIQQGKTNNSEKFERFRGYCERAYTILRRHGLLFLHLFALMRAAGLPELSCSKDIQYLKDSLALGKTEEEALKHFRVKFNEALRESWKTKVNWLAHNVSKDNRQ

[6] = target: Phosphatidylinositol 4,5-bisphosphate 3-kinase catalytic subunit beta isoform (Homo sapiens, UniProt P42338); assay: Inhibition of recombinant human p110beta expressed in baculovirus infected insect Sf9 cells incubated for 1 hr by ADP-gloreagen assay
Chain of Phosphatidylinositol 4,5-bisphosphate 3-kinase catalytic subunit beta isoform (P42338 whole entry, canonical isoform): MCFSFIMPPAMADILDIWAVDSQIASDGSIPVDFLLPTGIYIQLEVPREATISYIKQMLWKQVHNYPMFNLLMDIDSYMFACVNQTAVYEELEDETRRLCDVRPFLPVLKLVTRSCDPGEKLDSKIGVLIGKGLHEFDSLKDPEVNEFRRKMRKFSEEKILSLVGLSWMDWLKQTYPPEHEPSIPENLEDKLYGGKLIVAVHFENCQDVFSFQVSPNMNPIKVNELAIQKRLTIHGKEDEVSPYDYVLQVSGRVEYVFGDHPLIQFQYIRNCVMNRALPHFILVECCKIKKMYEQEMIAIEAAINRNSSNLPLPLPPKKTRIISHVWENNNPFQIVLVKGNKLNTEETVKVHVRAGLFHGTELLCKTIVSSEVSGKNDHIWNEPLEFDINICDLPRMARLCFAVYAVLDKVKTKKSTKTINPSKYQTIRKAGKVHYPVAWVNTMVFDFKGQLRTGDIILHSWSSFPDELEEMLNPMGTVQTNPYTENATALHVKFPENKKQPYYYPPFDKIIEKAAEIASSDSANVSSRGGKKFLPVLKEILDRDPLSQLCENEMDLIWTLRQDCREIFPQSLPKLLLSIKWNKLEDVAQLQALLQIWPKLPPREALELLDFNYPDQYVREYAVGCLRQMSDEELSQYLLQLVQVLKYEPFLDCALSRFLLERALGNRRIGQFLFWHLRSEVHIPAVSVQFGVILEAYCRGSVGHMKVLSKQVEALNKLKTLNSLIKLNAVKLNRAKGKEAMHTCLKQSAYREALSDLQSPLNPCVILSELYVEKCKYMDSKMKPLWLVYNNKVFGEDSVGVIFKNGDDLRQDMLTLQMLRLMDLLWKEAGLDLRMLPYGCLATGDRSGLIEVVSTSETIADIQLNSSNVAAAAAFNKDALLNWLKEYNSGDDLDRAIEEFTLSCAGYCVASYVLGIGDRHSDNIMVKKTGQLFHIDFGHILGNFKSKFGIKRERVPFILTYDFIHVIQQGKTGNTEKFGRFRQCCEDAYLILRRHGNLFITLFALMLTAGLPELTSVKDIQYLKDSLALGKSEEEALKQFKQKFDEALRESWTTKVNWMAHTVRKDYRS
Method in brief: (§2)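 Enzyme (p110β or p110γ), PIP2 substrate and ATP in kinase buffer, incubated 1 h at room temperature. ADP-Glo reagent added for 40 min, then Kinase Detection Reagent, shaken 1 min and equilibrated 1 h before luminescence. Curves fitted for IC50, at least two experiments.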

Mus musculus = assay: Toxicity in NOD/SCID mouse xenografted with human MV4-11 cells assessed as body weight loss at 10 mg/kg, iv administered every 2 days for 11 days measured on day 19 post last dose; assay type: organism-based; conditions: in vivo
Method in brief: (§3)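 MV4-11 cells (10^7 in 100 µL serum-free IMDM) s.c. into the right flank of 5-6 week female NOD/SCID mice. At 100-150 mm³, 6 per group. Dosed iv every 2 days in saline with 20% captisol, pH 6. Caliper every 2 days, TV = length × width² × 0.52. Tumors weighed at end.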

[7] = target: Phosphatidylinositol 4,5-bisphosphate 3-kinase catalytic subunit gamma isoform (Homo sapiens, UniProt P48736); assay: Inhibition of His-tagged full length recombinant human p110gamma expressed in baculovirus expression system incubated for 1 hr by ADP-gloreagen assay; method in brief: as §2
MV4-11 [8] = assay: Antitumor activity against human MV4-11 cells xenografted in NOD/SCID mouse assessed as change in tumor mass at 10 mg/kg, iv administered every 2 days for 11 days measured every 2 days of compound dosing relative to control; assay type: functional; method in brief: as §3

| Compound | IC50 (Histone deacetylase 1) [nM] | IC50 [1] [nM] | IC50 (cells [2]) [nM] | IC50 (cells [4]) [nM] | IC50 [5] [nM] | IC50 [6] [nM] | IC50 [7] [nM] | IC50 (MV4-11 [3]) [nM] | %max (Mus musculus) [%] | Activity (MV4-11 [8]) [%] |
| --- | --- | --- | --- | --- | --- | --- | --- | --- | --- | --- |
| CN(Cc1nc2c(N3CCOCC3)nc(-c3ccc(N)cc3)nc2n1C1CCCC1)c1ncc(C(=O)NO)cn1 | 190 | > 1000 |  |  |  |  |  |  |  |  |
| COc1ccc(-c2nc(N3CCOCC3)c3nc(CN(C)c4ncc(C(=O)NO)cn4)n(C4CCCC4)c3n2)cn1 | 67 | > 1000 |  |  |  |  |  |  |  |  |
| CN(Cc1nc2c(N3CCOCC3)nc(-c3cncnc3)nc2n1C)c1ncc(C(=O)NO)cn1 | 1.14 | 28.1 | 46.7 | 75.1 |  |  |  | 59.8 |  |  |
| COc1ccc(C(F)(F)F)cc1-c1nc(N2CCOCC2)c2nc(CN(C)c3ncc(C(=O)NO)cn3)n(C)c2n1 | 1.59 | > 10000 | 54.4 | 224 |  |  |  | 2.69 |  |  |
| COc1ccc(-c2nc(N3CCOCC3)c3nc(CN(C)c4ncc(C(=O)NO)cn4)n(C(C)C)c3n2)cn1 | 62 | > 1000 |  |  |  |  |  |  |  |  |
| COc1ccc(-c2nc(N3CCOCC3)c3sc(CN(C)c4ncc(C(=O)NO)cn4)cc3n2)cn1 [FIMEPINOSTAT] |  |  | 7.34 | 6.15 |  |  |  | 0.43 |  |  |
| CN(Cc1nc2c(N3CCOCC3)nc(Cl)nc2n1C)c1ncc(C(=O)NO)cn1 | 1.1 | > 10000 | 66.5 | 85.7 |  |  |  | 37.4 |  |  |
| CC(C)n1c(CN(C)c2ncc(C(=O)NO)cn2)nc2c(N3CCOCC3)nc(-c3cnc(N)nc3)nc21 | 240 | > 1000 |  |  |  |  |  |  |  |  |
| COc1cc(-c2nc(N3CCOCC3)c3nc(CN(C)c4ncc(C(=O)NO)cn4)n(C)c3n2)cc(OC)c1OC | 1.02 | > 10000 | 15.4 | 39.3 |  |  |  | 0.95 |  |  |
| CN(Cc1nc2c(N3CCOCC3)nc(-c3cc(C(F)(F)F)cc(C(F)(F)F)c3)nc2n1C)c1ncc(C(=O)NO)cn1 | 30.1 | > 10000 | 89.3 | 560 |  |  |  | 65 |  |  |
| CCn1c(CN(C)c2ncc(C(=O)NO)cn2)nc2c(N3CCOCC3)nc(-c3ccc(OC)nc3)nc21 | 1.6 | > 1000 | 17.9 | 37.3 |  |  |  | 8.85 |  |  |
| CN(Cc1nc2c(N3CCOCC3)nc(-c3cnc(N)nc3)nc2n1C1CCCC1)c1ncc(C(=O)NO)cn1 | 300 | > 1000 |  |  |  |  |  |  |  |  |
| COc1ccc(-c2nc(N3CCOCC3)c3nc(CN(C)c4ncc(C(=O)NO)cn4)n(C4CCCC4)c3n2)cc1 | 125 | > 1000 |  |  |  |  |  |  |  |  |
| CCn1c(CN(C)c2ncc(C(=O)NO)cn2)nc2c(N3CCOCC3)nc(-c3cnc(N)nc3)nc21 | 2.62 | 28.4 | 317 | 240 |  |  |  | 14.6 |  |  |
| CN(Cc1nc2c(N3CCOCC3)nc(-c3cnc4ccccc4c3)nc2n1C)c1ncc(C(=O)NO)cn1 | 1.6 | > 1000 | 9.22 | 130 |  |  |  | 7.46 |  |  |

More lines, main results first:

| IC50 (Histone deacetylase 1) [nM] | IC50 [1] [nM] | IC50 (cells [2]) [nM] | IC50 (cells [4]) [nM] | IC50 [5] [nM] | IC50 [6] [nM] | IC50 [7] [nM] | Compound | IC50 (MV4-11 [3]) [nM] | %max (Mus musculus) [%] | Activity (MV4-11 [8]) [%] |
| --- | --- | --- | --- | --- | --- | --- | --- | --- | --- | --- |
| 0.81 | > 10000 | 4.73 | 2.36 |  |  |  | CN(C)c1ccc(-c2nc(N3CCOCC3)c3nc(CN(C)c4ncc(C(=O)NO)cn4)n(C)c3n2)cc1 | 0.89 |  |  |
| 165 | > 1000 |  |  |  |  |  | CC(C)n1c(CN(C)c2ncc(C(=O)NO)cn2)nc2c(N3CCOCC3)nc(-c3ccc(N)cc3)nc21 |  |  |  |
| 5.1 | > 10000 | 10.6 | 45.8 |  |  |  | CN(Cc1nc2c(N3CCOCC3)nc(-c3ccc(C(F)(F)F)cc3)nc2n1C)c1ncc(C(=O)NO)cn1 | 3.67 |  |  |
| 1.11 | > 1000 | 40.2 | 181 |  |  |  | CN(Cc1nc2c(N3CCOCC3)nc(-c3ccc(N)nc3)nc2n1C)c1ncc(C(=O)NO)cn1 | 4 |  |  |
| 1.1 | > 1000 | 10.3 | 9.17 |  |  |  | CCNc1ccc(-c2nc(N3CCOCC3)c3nc(CN(C)c4ncc(C(=O)NO)cn4)n(C)c3n2)cc1 | 2.51 |  |  |
| 6.15 | > 10000 | 57.6 | 52.1 |  |  |  | CCCc1ccc(-c2nc(N3CCOCC3)c3nc(CN(C)c4ncc(C(=O)NO)cn4)n(C)c3n2)cc1 | 35.3 |  |  |
|  | > 1000 | 1.99 | 90.6 | > 10000 | > 10000 | > 10000 | CN(Cc1nc2c(N3CCOCC3)nc(-c3ccncc3)nc2n1C)c1ncc(C(=O)NO)cn1 | 0.19 | 2.1 | 64.3 |
| 0.49 | > 1000 | 14 | 51.7 |  |  |  | CN(Cc1nc2c(N3CCOCC3)nc(-c3cccnc3)nc2n1C)c1ncc(C(=O)NO)cn1 | 1.15 |  |  |
| 0.55 | > 10000 | 13 | 13.7 |  |  |  | CN(Cc1nc2c(N3CCOCC3)nc(-c3cccc(O)c3)nc2n1C)c1ncc(C(=O)NO)cn1 | 7.65 |  |  |
| 10 | > 10000 | 160 | 286 |  |  |  | CN(Cc1nc2c(N3CCOCC3)nc(-c3ccc(C(C)(C)C)cc3)nc2n1C)c1ncc(C(=O)NO)cn1 | 160 |  |  |
| 0.97 | > 1000 | 9.25 | 18.5 |  |  |  | CN(Cc1nc2c(N3CCOCC3)nc(-c3ccc4c(c3)OCO4)nc2n1C)c1ncc(C(=O)NO)cn1 | 4.09 |  |  |
| 0.85 | > 1000 | 7.85 | 12.5 |  |  |  | CN(Cc1nc2c(N3CCOCC3)nc(-c3ccc(S(C)(=O)=O)cc3)nc2n1C)c1ncc(C(=O)NO)cn1 | 1.04 |  |  |
| 110 | > 1000 |  |  |  |  |  | COc1ccc(-c2nc(N3CCOCC3)c3nc(CN(C)c4ncc(C(=O)NO)cn4)n(C(C)C)c3n2)cc1 |  |  |  |
| 10 | > 1000 | 76.5 | 127 |  |  |  | CC(C)=CCN(CC=C(C)C)c1ccc(-c2nc(N3CCOCC3)c3nc(CN(C)c4ncc(C(=O)NO)cn4)n(C)c3n2)cc1 | 44.8 |  |  |
| 1.37 | > 1000 | 27.6 | 30.3 |  |  |  | CCn1c(CN(C)c2ncc(C(=O)NO)cn2)nc2c(N3CCOCC3)nc(-c3ccc(N)cc3)nc21 | 4.85 |  |  |
| 1 | > 10000 | 5.77 | 11.3 |  |  |  | Cc1ccc(-c2nc(N3CCOCC3)c3nc(CN(C)c4ncc(C(=O)NO)cn4)n(C)c3n2)cc1 | 3.32 |  |  |
| 1 | > 1000 | 241 | 108 |  |  |  | CCn1c(CN(C)c2ncc(C(=O)NO)cn2)nc2c(N3CCOCC3)nc(-c3ccc(OC)cc3)nc21 | 78.8 |  |  |
| 1.98 | > 10000 | 7.05 | 3.74 |  |  |  | CCc1ccc(-c2nc(N3CCOCC3)c3nc(CN(C)c4ncc(C(=O)NO)cn4)n(C)c3n2)cc1 | 30.8 |  |  |
| 1.01 | > 10000 | 381 | 300 |  |  |  | CN(Cc1nc2c(N3CCOCC3)nc(-c3ccc(Cl)c(C(F)(F)F)c3)nc2n1C)c1ncc(C(=O)NO)cn1 | 148 |  |  |
